Measurements gathered from unrelated publications.
Lines come from different studies, so protocols differ.
BCHE: Cholinesterase (BCHE, Homo sapiens, UniProt P06276)
TPR: Trypanothione reductase (TPR, Trypanosoma cruzi, UniProt P28593)

SMILES	target	assay	conditions	quantity	value
Nc1c2c(nc3ccccc13)CCCC2	Ribosyldihydronicotinamide dehydrogenase [quinone] (NQO2, Homo sapiens, UniProt P16083)	enzyme activity, inhibitor, absorbance		IC50	3 µM
C=CCn1c2cc(OC(=O)CCCCN3CCN(Cc4ccccc4C(F)(F)F)CC3)ccc2c2ccnc(C)c21	BCHE	enzyme activity, inhibitor, Ellman		IC50	0.357 µM
C[C@H](N)Cn1ncc2ccc3c(c21)CCCO3	Serotonin 4 (5-HT4) receptor (Sus scrofa, UniProt Q6Q253)	ligand displacement, radioligand		IC50	30.3 µM
C[C@H]1COC2=C1C(=O)C(=O)c1c2ccc2c1CCCC2(C)C	BCHE	enzyme activity, inhibitor		Ki	> 100000 nM
CC(C)C[C@H](NC(=O)[C@H](Cc1ccccc1)NC(=O)c1cnccn1)B(O)O	Plasma kallikrein (KLKB1, Homo sapiens, UniProt P03952)	enzyme activity, inhibitor		IC50	2 µM
CSCC[C@H](NC(=O)[C@H](CC(C)C)NC(=O)[C@H](Cc1cnc[nH]1)NC(=O)CNC(=O)[C@@H](NC(=O)[C@H](C)NC(=O)[C@H](Cc1c[nH]c2ccccc12)NC(=O)[C@H](CCC(N)=O)NC(=O)[C@H](CC(N)=O)NC(=O)CNC(=O)[C@H](CC(C)C)NC(=O)[C@H](CCCN=C(N)N)NC(=O)[C@H](CCC(N)=O)NC(=O)[C@@H]1CCC(=O)N1)C(C)C)C(N)=O	Bombesin receptor subtype-3 (Brs3, Mus musculus, UniProt O54798)	calcium signal, agonist, fluorescence		EC50	> 10 µM
c1ccc2c(c1)CCc1ccccc1C2OCCN1CCNCC1	TPR	enzyme activity, inhibitor, absorbance		IC50	51.5 µM
Cn1cc(-c2cccc(N3CCc4c(sc5c4CC(C)(C)C5)C3=O)c2CO)cc(Nc2ccncn2)c1=O	Tyrosine-protein kinase Fgr (FGR, Homo sapiens, UniProt P09769)	enzyme activity, inhibitor, FRET		Ki	> 1110 nM
[O]=[V]([OH])([OH])[OH]	Tyrosyl-DNA phosphodiesterase 2 (TDP2, Homo sapiens, UniProt O95551)	enzyme activity, inhibitor, absorbance		IC50	40000 µM
CC(C)(O)[C@@H](Nc1nc(Cl)nc2c1ncn2[C@H]1[C@H](O)[C@H](O)[C@]2(CO)C[C@H]12)C1CC1	Muscarinic acetylcholine receptor M5 (CHRM5, Homo sapiens, UniProt P08912)	ligand displacement, radioligand		Ki	2730 nM
Cc1cc(O)cc(C)c1C[C@H](N)C(=O)N[C@H](C)C(=O)N[C@@H](Cc1ccccc1)C(=O)N[C@@H](CCCN)C(N)=O	Mu-type opioid receptor (OPRM1, Cavia porcellus, UniProt P97266)	ligand displacement, radioligand	cell membranes	Ki	0.033 nM
Cc1cc(C)c2[nH]c(=O)c(CN(CCO)C(=S)Nc3ccc(O)cc3)cc2c1	Beta-glucuronidase (uidA, Escherichia coli, UniProt P05804)	enzyme activity, inhibitor		EC50	4.5 µM
CC1=NCCc2c1[nH]c1cc(O)ccc21	Tyrosine-protein phosphatase non-receptor type 12 (PTPN12, Homo sapiens, UniProt Q05209)	enzyme activity, inhibitor, fluorescence		IC50	35 µM
c1ccc(CCCN2CCN(CCOC(c3ccccc3)c3ccccc3)CC2)cc1	TPR	enzyme activity, inhibitor, absorbance		IC50	10.9 µM
[O-]/[N+](=C\c1ccc2cccc(O)c2n1)Cc1ccccc1	BCHE	enzyme activity, inhibitor	pH 7	Ki	4.3 nM
